According to ChEMBL document CHEMBL1123656, “Synthesis and antitumor activity of tropolone derivatives. 4” (1987):

Legend:
Type in all cases: functional, Mus musculus
P388 [1] = experiment: Compound was evaluated for activity against P388 leukemia, at an intraperitoneal dose of 50 mg/kg
How it was run: (§1)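 Mice bearing P388 leukemia were given the compound intraperitoneally, with activity read out as T/C (%). The full protocol is cited to earlier work.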

P388 [2] = experiment: Compound was evaluated for activity against P388 leukemia, at an intraperitoneal dose of 25 mg/kg; how it was run: as §1
P388 [3] = experiment: Compound was evaluated for activity against P388 leukemia, at an intraperitoneal dose of 12.5 mg/kg; how it was run: as §1
P388 [4] = experiment: Compound was evaluated for activity against P388 leukemia, at an intraperitoneal dose of 400 mg/kg; how it was run: as §1
P388 [5] = experiment: Compound was evaluated for activity against P388 leukemia, at an intraperitoneal dose of 100 mg/kg; how it was run: as §1
P388 [6] = experiment: Compound was evaluated for activity against P388 leukemia, at an intraperitoneal dose of 200 mg/kg; how it was run: as §1
P388 [7] = experiment: Compound was evaluated for activity against P388 leukemia, at an intraperitoneal dose of 20 mg/kg; how it was run: as §1
P388 [8] = experiment: Compound was evaluated for activity against P388 leukemia, at an intraperitoneal dose of 3.1 mg/kg; how it was run: as §1
P388 [9] = experiment: Compound was evaluated for activity against P388 leukemia, at an intraperitoneal dose of 6.3 mg/kg; how it was run: as §1
P388 [10] = experiment: Compound was evaluated for activity against P388 leukemia, at an intraperitoneal dose of 10 mg/kg; how it was run: as §1
P388 [11] = experiment: Compound was evaluated for activity against P388 leukemia, at an intraperitoneal dose of 5 mg/kg; how it was run: as §1

Compound	T/C (P388 [1]) [%]	T/C (P388 [2]) [%]	T/C (P388 [3]) [%]	T/C (P388 [5]) [%]	T/C (P388 [6]) [%]	also measured
COc1ccc(C(c2ccc(C(C)C)cc(=O)c2O)c2ccc3ccccc3c2O)cc1 (configuration not stated)	108	125	105			
COc1ccc(C(C2=C(C)C(=O)c3ccccc3C2=O)c2ccc(C(C)C)cc(=O)c2O)cc1 (configuration not stated)				114	131	T/C (P388 [4]): 72%
COc1ccc(C(c2ccc(C(C)C)cc(=O)c2O)c2c(O)c(C(=O)O)cc3ccccc23)cc1 (configuration not stated)				141	0	T/C (P388 [7]): 106%
COc1ccc(C(c2cc(C(C)(C)C)ccc2O)c2ccc(C(C)C)cc(=O)c2O)cc1 (configuration not stated)	116	116		120		
COc1ccc(C(c2ccc(C(C)C)cc(=O)c2O)c2ccc3cccnc3c2O)cc1 (configuration not stated)			141			T/C (P388 [8]): 144%; T/C (P388 [9]): 151%
COc1ccc(C(c2ccc(C(C)C)cc(=O)c2O)c2c(O)cc3oc(-c4ccccc4)cc(=O)c3c2O)cc1 (configuration not stated)		127		136	148	
COc1ccc(C(c2cc(O)ccc2O)c2ccc(C(C)C)cc(=O)c2O)cc1 (configuration not stated)	128	142	128			
COc1ccc(C(c2ccc(C(C)C)cc(=O)c2O)c2c(O)oc3ccccc3c2=O)cc1 (configuration not stated)						T/C (P388 [7]): 127%; T/C (P388 [10]): 117%; T/C (P388 [11]): 128%
COc1ccc(C(C2=C(O)C(=O)c3ccccc3C2=O)c2ccc(C(C)C)cc(=O)c2O)cc1 (configuration not stated)	0					T/C (P388 [7]): 129%; T/C (P388 [11]): 108%
CCOC(c1ccc(OC)cc1)c1ccc(C(C)C)cc(=O)c1O (configuration not stated)				148		
COc1ccc(C(c2ccc(C(C)C)cc(=O)c2O)C2Oc3c(Cl)c(OC)cc(OC)c3C2=O)cc1 (configuration not stated)	109	117		130		
COc1ccc(C(c2cc(C(C)(C)C)cc(O)c2O)c2ccc(C(C)C)cc(=O)c2O)cc1 (configuration not stated)	168	127	110			
COc1ccc(C(c2ccc(O)cc2O)c2ccc(C(C)C)cc(=O)c2O)cc1 (configuration not stated)	98			104	136	
